Calls of active or inactive are those of the source.
Key:
[1] = test system: BT-549; experiment: Antiproliferative activity in human BT-549 cells assessed as cell viability at 1 uM by CCK-8 assay; type: functional, cell-based
[2] = test system: MDA-MB-231; experiment: Effect on human MDA-MB-231 cells assessed as JunD protein expression by Western blot analysis; type: functional, cell-based
[3] = test system: BT-549; experiment: Effect on human BT-549 cells assessed as RPS6KA2 protein expression by Western blot analysis; type: functional, cell-based
[4] = test system: MDA-MB-231; experiment: Effect on human MDA-MB-231 cells assessed as RPS6KA2 protein expression by Western blot analysis; type: functional, cell-based
[5] = test system: BT-549; experiment: Effect on human BT-549 cells assessed as JunD protein expression by Western blot analysis; type: functional, cell-based
[6] = test system: MDA-MB-231; experiment: Antiproliferative activity in human MDA-MB-231 cells assessed as reduction in cell growth at 1 uM by CCK-8 assay; type: functional, cell-based
[7] = test system: BT-549; experiment: Antiproliferative activity in human BT-549 cells assessed as reduction in cell growth at 1 uM by CCK-8 assay; type: functional, cell-based
[8] = test system: BT-549; experiment: Antiproliferative activity in human BT-549 cells assessed as reduced cell growth co-treated with GDC-0994 at 1 uM by CCK-8 assay; type: functional, cell-based
Summary of the method: (§1)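 MDA-MB-231 (DMEM + 10% FBS) or BT549 (RPMI-1640 + 10% FBS) seeded at 3000 cells/well and left to adhere overnight. Treated 48 h with the kinase inhibitors alone, combined, or together with JQ1. Growth measured by CCK-8 and normalized to the DMSO-treated control after background subtraction. Triplicates, mean ± SD, one-way ANOVA against JQ1 alone.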

[9] = test system: MDA-MB-231; experiment: Antiproliferative activity in human MDA-MB-231 cells assessed as reduced cell growth co-treated with GDC-0994 at 1 uM by CCK-8 assay; type: functional, cell-based; summary of the method: as §1
[10] = test system: MDA-MB-231; experiment: Effect on human MDA-MB-231 cells assessed as decrease in RSK3 protein expression in the presence of GDC-0994 at 1 uM by Western blot analysis; type: functional, cell-based
[11] = test system: BT-474; experiment: Antiproliferative activity in human BT-474 cells assessed as cell growth at 1 uM by CCK-8 assay; type: functional, cell-based
Summary of the method: (§2)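 Cells grown in 10% FBS medium (DMEM for BT-474 and MDA-MB-231) and seeded at 3000 cells/well, adhering overnight. Exposed to 1 μM for 48 h, with DMSO as control. Growth read by CCK-8 as background-subtracted signal normalized to the DMSO control. Mean ± SD of triplicates.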

[12] = test system: MDA-MB-231; experiment: Antiproliferative activity in human MDA-MB-231 cells assessed as cell growth at 1 uM by CCK-8 assay; type: functional, cell-based; summary of the method: as §2
[13] = test system: MDA-MB-231; experiment: Antitumor activity against human MDA-MB-231 cells xenografted in BALB/c nude mouse model assessed as reduction of tumor weight in the presence of osimertinib at 35 mg/kg/day, sc administered every 2 days for 30 days; type: functional, organism-based; conditions: time 30.0 day
Summary of the method: (§3)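 MDA-MB-231 xenografts used 1 × 10^6 cells injected subcutaneously into female BALB/c nude mice (4–6 weeks). Animals were split into four groups (n = 7) at ~100 mm3: vehicle, osimertinib 10 mg/kg, 35 mg/kg agent, or the combination, each given every 2 days. Volume was measured by calliper as length × width²/2; tumours were weighed at end.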

[14] = test system: BT-549; experiment: Antiproliferative activity in human BT-549 cells assessed as reduction in size of tumor sphere at 1 uM by Tumor sphere assay; type: functional, cell-based
[15] = test system: BT-549; experiment: Antiproliferative activity in human BRD4-knockdown BT-549 cells assessed as cell growth at 1 uM by CCK-8 assay; type: functional, cell-based
Summary of the method: (§4)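 Vector control or BRD4-knockdown cells, 3000/well, adhered overnight, then DMSO or osimertinib for 48 h; growth by CCK-8, normalized to DMSO-treated control. Triplicates, mean ± SD; one-way ANOVA, vehicle vs osimertinib in knockdown clones.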

[16] = test system: MDA-MB-231; experiment: Inhibition of cell migration in human MDA-MB-231 cells at 1 uM by transwell invasion assay; type: functional, cell-based
Summary of the method: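 Invasion assay: 1 × 10^5 cells seeded in Matrigel-coated upper Boyden chamber; lower chamber held serum-free medium with 100 nM LPA. After 24 or 48 h, invaded cells stained with crystal violet and counted.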

[17] = test system: MDA-MB-231; experiment: Antitumor activity against human MDA-MB-231 cells xenografted in BALB/c nude mouse model assessed as reduction of tumor size in the presence of osimertinib at 35 mg/kg/day, sc administered every 2 days for 30 days; type: functional, organism-based; conditions: time 30.0 day; summary of the method: as §3
[18] = test system: MDA-MB-231; experiment: Antiproliferative activity in human BRD4-knockdown MDA-MB-231 cells assessed as cell growth at 1 uM by CCK-8 assay; type: functional, cell-based; summary of the method: as §4
[19] = test system: BT-549; experiment: Inhibition of cell migration in human BT-549 cells at 1 uM by transwell invasion assay; type: functional, cell-based
[20] = test system: BT-549; experiment: Induction of apoptosis in human BT-549 cells in the presence of osimertinib at 1 uM by flow cytometry analysis; type: functional, cell-based
Summary of the method: (§5)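 Cells given JQ1 and/or osimertinib, then stained with Annexin V-FITC plus propidium iodide (10 min, room temperature, dark; 1 × 10^6 cells/ml in binding buffer after two PBS washes) and analysed by flow cytometry; one-way ANOVA.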

[21] = test system: MDA-MB-231; experiment: Induction of apoptosis in human MDA-MB-231 cells in the presence of osimertinib at 1 uM by flow cytometry analysis; type: functional, cell-based; summary of the method: as §5
[22] = test system: MDA-MB-231; experiment: Antiproliferative activity in human MDA-MB-231 cells assessed as reduction in size of tumor sphere at 1 uM by Tumor sphere assay; type: functional, cell-based
[23] = test system: MDA-MB-231; experiment: Antiproliferative activity in human MDA-MB-231 cells assessed as inhibited cell growth at 1 uM by CCK-8 assay; type: functional, cell-based
[24] = test system: MDA-MB-231; experiment: Induction of apoptosis in human MDA-MB-231 cells assessed as caspase-3 cleavage in the presence of osimertinib at 1 uM by Western blotting analysis; type: functional, cell-based
[25] = test system: MDA-MB-231; experiment: Effect on human MDA-MB-231 cells assessed as suppression of tumor sphere formation at 1 uM by Tumor sphere assay; type: functional, cell-based
[26] = test system: BT-549; experiment: Effect on human BT-549 cells assessed as suppression of tumor sphere formation at 1 uM by Tumor sphere assay; type: functional, cell-based
[27] = test system: MDA-MB-231; experiment: Antiproliferative activity in human MDA-MB-231 cells assessed as reduced cell growth co-treated with XMD8-92 at 1 uM by CCK-8 assay; type: functional, cell-based; summary of the method: as §1
[28] = test system: BT-549; experiment: Antiproliferative activity in human BT-549 cells assessed as reduced cell growth co-treated with XMD8-92 at 1 uM by CCK-8 assay; type: functional, cell-based; summary of the method: as §1
[29] = test system: MDA-MB-231; experiment: Effect on human MDA-MB-231 cells assessed as EGFR protein expression at 1 uM by Western blot analysis; type: functional, cell-based
[30] = test system: MDA-MB-231; experiment: Effect on human MDA-MB-231 cells assessed as RSK3 protein expression in the presence of XMD8-92 at 1 uM by Western blot analysis; type: functional, cell-based

CCNC(=O)C[C@@H]1N=C(c2ccc(Cl)cc2)c2cc(OC)ccc2-n2c(C)nnc21
active: Activity [1] | Activity [2] | Activity [3] | Activity [4] | Activity [5]

C[S+]([O-])c1ccc(-c2nc(-c3ccc(F)cc3)c(-c3ccncc3)[nH]2)cc1 (stereo not drawn)
active: Activity [6] | Activity [7]

CCOc1cc(N2CCC(O)CC2)ccc1Nc1ncc2c(n1)N(C)c1ccccc1C(=O)N2C
active: Activity [8] | Activity [9] | Activity [10]

Oc1c(F)cc(-c2cnccc2-c2ccc(N3CCOCC3)cc2)cc1F
active: Activity [11] | Activity [12]

C=CC(=O)Nc1cc(Nc2nccc(-c3cn(C)c4ccccc34)n2)c(OC)cc1N(C)CCN(C)C
active: Activity [13] | Activity [14] | Activity [15] | inhibition [16] | Activity [17] | Activity [18] | Activity [1] | inhibition [19] | Activity [20] | Activity [21] | Activity [22] | Activity [23] | Activity [24] | Activity [25] | Activity [26]

CN1CCN(c2ccc(-c3ccncc3-c3cc(F)c(O)c(F)c3)cc2)CC1
active: Activity [11] | Activity [12]

Cn1nccc1Nc1nccc(-c2ccn([C@H](CO)c3ccc(Cl)c(F)c3)c(=O)c2)n1
active: Activity [27] | Activity [28] | Activity [29] | Activity [30]

COc1cc2c(cc1-c1c(C)noc1C)ncc1[nH]c(=O)n([C@H](C)c3ccccn3)c12
active: Activity [1] | Activity [2] | Activity [3] | Activity [4] | Activity [5]
